Source: ChEMBL document CHEMBL5357072, “Structural Modification of Noscapine via Photoredox/Nickel Dual Catalysis for the Discovery of S-Phase Arresting Agents” (ACS Med Chem Lett, 2024)

What was measured:
MOLM-13 [1] = assay: Antiproliferative activity against human MOLM-13 cells assessed as inhibition of cell growth incubated for 48 hrs by CCK8 assay; assay type: functional, cell-based; conditions: MOLM-13, 48 h
Procedure, shortened: (§1)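 CCK-8 growth-inhibition assay in the malignant haematological lines MOLM-13, NB4 and Jeko-1 and in normal PBMC. Cells were treated across a range of doses and IC50 taken as the half-maximal growth-inhibitory concentration. Data are mean ± SD of triplicate samples, and experiments were repeated at least three times.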

NB-4 [2] = assay: Antiproliferative activity against human NB4 cells assessed as inhibition of cell growth incubated for 48 hrs by CCK8 assay; assay type: functional, cell-based; conditions: NB-4, 48 h; procedure, shortened: as §1
JeKo-1 [3] = assay: Antiproliferative activity against human JeKo-1 cells assessed as inhibition of cell growth incubated for 48 hrs by CCK8 assay; assay type: functional, cell-based; conditions: JeKo-1, 48 h; procedure, shortened: as §1
HeLa [4] = assay: Antiproliferative activity against human HeLa cells assessed as inhibition of cell proliferation; assay type: functional, cell-based
MCF7 = assay: Antiproliferative activity against human MCF7 cells assessed as inhibition of cell proliferation; assay type: functional, cell-based
NB-4 [5] = assay: Antiproliferative activity against human NB4 cells assessed as cell growth inhibition at 10 uM incubated for 48 hrs by CCK8 assay relative to control; assay type: functional; conditions: read-out: GI
Procedure, shortened: (§2)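 Single-concentration screen of six cancer cell lines. Cells were exposed to 10 μM compound and growth was measured by CCK-8 assay. Results are reported as inhibition rate at 10 μM.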

MOLM-13 [6] = assay: Antiproliferative activity against human MOLM-13 cells assessed as cell growth inhibition at 10 uM incubated for 48 hrs by CCK8 assay relative to control; assay type: functional; conditions: read-out: GI; procedure, shortened: as §2
JeKo-1 [7] = assay: Antiproliferative activity against human JeKo-1 cells assessed as cell growth inhibition at 10 uM incubated for 48 hrs by CCK8 assay relative to control; assay type: functional; conditions: read-out: GI; procedure, shortened: as §2
A549 = assay: Antiproliferative activity against human A549 cells assessed as cell growth inhibition at 10 uM incubated for 48 hrs by CCK8 assay relative to control; assay type: functional; conditions: read-out: GI; procedure, shortened: as §2
HeLa [8] = assay: Antiproliferative activity against human HeLa cells assessed as cell growth inhibition at 10 uM incubated for 48 hrs by CCK8 assay relative to control; assay type: functional; conditions: read-out: GI; procedure, shortened: as §2
U-251 = assay: Antiproliferative activity against human U-251 cells assessed as cell growth inhibition at 10 uM incubated for 48 hrs by CCK8 assay relative to control; assay type: functional; conditions: read-out: GI; procedure, shortened: as §2
MOLM-13 [9] = assay: Cell cycle arrest in human MOLM-13 cells assessed as accumulation of G0/G1 phase cells at 10 uM incubated for 24 hrs by RNase A/PI staining based flow cytometry analysis (reference value: 38.14%); assay type: functional
MOLM-13 [10] = assay: Cell cycle arrest in human MOLM-13 cells assessed as accumulation of G2/M phase cells at 10 uM incubated for 24 hrs by RNase A/PI staining based flow cytometry analysis (reference value: 11.74%); assay type: functional
MOLM-13 [11] = assay: Cell cycle arrest in human MOLM-13 cells assessed as accumulation of S phase cells at 10 uM incubated for 24 hrs by RNase A/PI staining based flow cytometry analysis (reference value: 50.12%); assay type: functional
MOLM-13 [12] = assay: Induction of apoptosis in human MOLM-13 cells assessed as viable cells at 10 uM incubated for 48 hrs by Annexin V-FITC/PI staining based flow cytometric analysis (reference value: 92.24%); assay type: functional; conditions: read-out: Activity
MOLM-13 [13] = assay: Induction of apoptosis in human MOLM-13 cells assessed as early apoptotic cells at 10 uM incubated for 48 hrs by Annexin V-FITC/PI staining based flow cytometric analysis (reference value: 4.10%); assay type: functional
MOLM-13 [14] = assay: Induction of apoptosis in human MOLM-13 cells assessed as late apoptotic cells at 10 uM incubated for 48 hrs by Annexin V-FITC/PI staining based flow cytometric analysis (reference value: 3.17%); assay type: functional
MOLM-13 [15] = assay: Induction of apoptosis in human MOLM-13 cells assessed as necrotic cells at 10 uM incubated for 48 hrs by Annexin V-FITC/PI staining based flow cytometric analysis (reference value: 0.48%); assay type: functional
[16] = Antiproliferative activity against Renal 1983 cells (unknown origin) assessed as inhibition of cell proliferation; assay type: functional, cell-based; conditions: Renal 1983 cell

COc1ccc2c(c1OC)C(=O)O[C@@H]2[C@H]1c2c(cc3c(c2OC)OCO3)CCN1C [NOSCAPINE]
IC50 (MOLM-13 [1]): > 20 µM | IC50 (NB-4 [2]): > 20 µM | IC50 (JeKo-1 [3]): > 20 µM | IC50 (HeLa [4]): 25 µM | IC50 (MCF7): 42 µM | inhibition of growth at 10 µM (NB-4 [5]): 26.7% | inhibition of growth at 10 µM (MOLM-13 [6]): 19% | inhibition of growth at 10 µM (JeKo-1 [7]): < 5% | inhibition of growth at 10 µM (A549): < 5% | inhibition of growth at 10 µM (HeLa [8]): < 5% | inhibition of growth at 10 µM (U-251): < 5% | Activity (MOLM-13 [9]): 25.66% | Activity (MOLM-13 [10]): 13.8% | Activity (MOLM-13 [11]): 60.54% | viability at 10 µM (MOLM-13 [12]): 83% | Activity (MOLM-13 [13]): 6.9% | Activity (MOLM-13 [14]): 8.44% | Activity (MOLM-13 [15]): 1.71% | IC50 [16]: 39 µM
